“And” between values parts separate entries of the source, which are not always exact repeats. Identical values can stand only once. Like-named read-outs stand apart in the source and are kept apart here. One block for each compound: values may come before it.
Tests used:
[1] = cited from earlier work
[2] = Plasma and brain pharmacokinetics of panobinostat in CD-1 female mice; type: in vivo
Method in brief: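 Single tail-vein dose of 15 mg/kg (3 mg/mL in PBS with 20% DMSO and 20% PEG-400) given to 12 mice, with 3 killed at each of 1, 2, 4 and 7 h. Heparinized plasma and brains frozen at −80 °C. LC–MS with internal standard, using 9-point 1–500 ng/mL calibration fitted by 1/x2 regression. Cmax taken as highest observed concentration, AUC1–7 by trapezoidal rule, and clearance from a […] model.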

[3] = Protein binding in murine plasma; type: in vitro ADME; settings: murine plasma compartment
[4] = design: species or system human
[5] = Clearance predicted for the mouse by body surface area scaling; settings: body surface area scaling from dog and rat
[6] = murine plasma; cited from earlier work
[7] = human plasma; cited from earlier work
P-gp = settings: cited from earlier work
[8] = cited from earlier work; remark: listed apart in the source
human DIPG cell lines = settings: cited from earlier work
DIPG cultures = settings: cited from earlier work
[9] = cited from earlier work; remark: listed apart in the source
[10] = dog; cited from earlier work
[11] = rat; cited from earlier work
[12] = cited from earlier work; remark: listed apart in the source
[13] = IP and IV administration; cited from earlier work
refractory solid tumors = settings: 9 pediatric patients; cited from earlier work
high-grade gliomas = settings: in combination with bevacizumab, twelve patients; cited from earlier work
[14] = female, CD-1, mouse, brain, intravenous, 15 mg/kg
[15] = female, CD-1, mouse, brain, iv, 15 mg/kg
[16] = female, CD-1, mouse, brain/plasma, iv, 15 mg/kg
[17] = female, CD-1, mouse, plasma, intravenous, 15 mg/kg
[18] = female, CD-1, mouse, plasma, iv, 15 mg/kg
[19] = intraperitoneal injection, single time-point 4 h

Compound: Cc1nc(Nc2ncc(C(=O)Nc3c(C)cccc3Cl)s2)cc(N2CCN(CCO)CC2)n1 [dasatinib]
- concentrations in the brain after inhibition of P-gp with everolimus [1]: increased concentrations

- AUC1–7 for brain ([2]; 15 mg/kg IV, mice, trapezoidal rule, 1 h to 7 h): 250 ng·h/g
- concentration at 1 h [2, 14]: 60.5 ng/g and 63.2 ng/mL and 181 nM
- concentration at 2 h [2, 14]: 42.9 ± 5.4 ng/g
- concentration at 4 h [2, 14]: 33.2 ± 6.1 ng/g
- concentration at 7 h [2, 14]: 28.1 ng/g and 29.4 ng/mL and 84.1 nM
- Cmax [2, 15]: 72.4 ng/g
- Vd [2, 15]: 49.8 L/kg
- Kp [2, 16]: 2.63
- Kp at 1 h [2, 16]: 2.22
- Kp at 2 h [2, 16]: 5.67
- Kp at 4 h [2, 16]: 22.4
- Kp at 7 h [2, 16]: 12.1
- Vd [2, 17]: 53.8 L/kg
- clearance [2, 17]: 967 mL/min/kg
- concentration at 1 h [2, 17]: 27.3 ± 2.5 ng/mL
- concentration at 2 h [2, 17]: 7.56 ± 1.8 ng/mL
- concentration at 4 h [2, 17]: 1.48 ± 0.56 ng/mL
- concentration at 7 h [2, 17]: 2.33 ± 1.18 ng/mL
- AUC [2, 18]: 95 ng·h/mL
- Cmax [2, 18]: 132 ng/mL
- Vd [2, 18]: 140 L/kg
- clearance [2, 18]: 1360 mL/min/kg
- drug unbound in plasma [3]: 40%
- expected human brain nanomolar concentration ([4]; corresponding to 45.95 ng/g): approximately 142.2 nM
- expected human brain concentration ([4]; pediatric Cmax 20.7 ng/mL x brain to plasma ratio 2.22): approximately 45.95 ng/g
- clearance predicted in the mouse [5]: 918 mL/min/kg
Compound: Cc1[nH]c2ccccc2c1CCNCc1ccc(/C=C/C(=O)NO)cc1 [panobinostat, 2-hydroxypropanoic acid, compound with 2-(E)-Nhydroxy-3-[4-[[[2-(2-methyl-1H-indol-3-yl)ethyl]amino]methyl]phenyl]-2-propenamide]
- protein binding [6]: approximately 60%
- protein binding [7]: 75–90%
- P-gp substrate status (P-gp): substrate of P-gp
- BCS class [8]: Class II
- permeability (BCS) [8]: high permeability
- solubility (BCS) [8]: low solubility
- IC50 (human DIPG cell lines; prior DIPG models): 28.3 nM
- IC50 (human DIPG cell lines; range in human DIPG cell lines): 12.1 to 28.3 nM
- DIPG cultures demonstrating sensitivity (DIPG cultures): 12 of the 16
- brainstem concentration relative to cerebral cortex (times) [9]: more than 7
- concentration in brainstem tumor tissue [9, 19]: 550 ± 51 nM
- concentration in cerebral cortex [9, 19]: 70 ± 10 nM
- volume of distribution [10]: 42 L/kg
- volume of distribution [11]: 40.2 L/kg
- brain penetration in clinical reports [12]: minimal to no brain penetration
- concentrations in the CSF ([12]; prior studies): negligible concentrations
- concentrations in xenograft, intestine, bladder, and heart tissue versus plasma [13]: higher concentrations
- objective response (refractory solid tumors): No patient had an objective response
- patients with stable disease (refractory solid tumors): 3 patients
- tolerability (refractory solid tumors): acceptable tolerability
- median progression free survival (PFS) (high-grade gliomas): 4.3 months
- patients achieving a partial response (high-grade gliomas): Three
- patients with stable disease (high-grade gliomas): 6 patients

Compound: COc1cc2c(Nc3ccc(Br)cc3F)ncnc2cc1OCC1CCN(C)CC1 [vandetanib]
- concentrations in the brain after inhibition of P-gp with everolimus [1]: increased concentrations

Reference: publication PMC8896403 (Cancer chemotherapy and pharmacology, 2021)
